Published values gathered from unrelated publications.
Lines come from different studies, so protocols differ.
ADRA1A: Alpha-1A adrenergic receptor (ADRA1A, Homo sapiens, UniProt P35348)
MAOA: Amine oxidase [flavin-containing] A (MAOA, Homo sapiens, UniProt P21397)
WEE2: Wee1-like protein kinase 2 (WEE2, Homo sapiens, UniProt P0C1S8)
HIPK4: Homeodomain-interacting protein kinase 4 (HIPK4, Homo sapiens, UniProt Q8NE63)

The remaining activity of `COc1cc(Cl)c(C(=O)N[C@@H](CN[C@H]2CC[C@@H](N)CC2)Cc2ccc(C#N)cc2)cc1-c1ccc(CN[C@H](C)c2ccc(C)cc2)o1` is reported as 90% (Cyclin-dependent kinase-like 4 (CDKL4, Homo sapiens, UniProt Q5MAI5); enzyme activity, inhibitor; 1 µM).
`Oc1cccc(Nc2nc(-c3ccc(F)cc3F)cs2)c1` has an inhibition of 35.2% (ADRA1A; cell-free assay; 10 µM).
For `O=C(Nc1ccc([N+](=O)[O-])cc1[N+](=O)[O-])c1ccccc1`, the inhibition was 82% (MAOA; enzyme activity, inhibitor; 1 µM, 20 min).
`Cc1ccc(C(=O)Nc2ccc(CN3CCN(C)CC3)c(C(F)(F)F)c2)cc1C#Cc1cnc2cccnn12` has a remaining activity of 96% (WEE2; enzyme activity, inhibitor; 23.5 nM).
For `O=C(Nc1ccccc1)c1cc(Cl)ccc1O`, the inhibition was 20% (MAOA; enzyme activity, inhibitor; 1 µM, 20 min).
With `CC[C@H](C)[C@H](NC(=O)[C@H](CC(=O)O)NC(=O)[C@@H](NC(=O)[C@H](Cc1ccccc1)NC(=O)[C@H](C)NC(=O)[C@H](Cc1ccccc1)NC(=O)[C@@H]1CCCN1C(=O)[C@H](C)NC(=O)[C@@H](NC(=O)[C@H](CO)NC(=O)[C@H](Cc1ccccc1)NC(=O)[C@H](CCCNC(=N)N)NC(=O)[C@H](CCCNC(=N)N)NC(=O)[C@@H](N)CC(C)C)[C@@H](C)O)[C@@H](C)CC)C(=O)N[C@@H](CC(N)=O)C(=O)N[C@@H](CC(=O)O)C(=O)N[C@H](C(=O)N[C@H](C(=O)N[C@@H](CC(N)=O)C(=O)N[C@@H](Cc1ccccc1)C(=O)O)[C@@H](C)CC)C(C)C` the kon was 1e+06 M⁻¹ s⁻¹ (Integrin alpha-V/beta-3 (Homo sapiens, UniProt P05106+P06756); binding, BLI).
`O=C(Nc1ccc([N+](=O)[O-])cc1Cl)c1ccc2ccccc2c1O` has an inhibition of -4% (MAOA; enzyme activity, inhibitor; 1 µM, 20 min).
`Cc1nc2ccc(NC(=O)CCNC(=O)CCCc3ccc(CC(C(=O)O)C(=O)O)cc3)cc2s1` has a residence time of 0.94 s (L-lactate dehydrogenase A chain (LDHA, Homo sapiens, UniProt P00338); binding, SPR).
With `CN(C(=O)n1cnc(-c2ccc[n+]([O-])c2)c1)C1CCCCC1` the kinact/KI was 1240 M⁻¹ s⁻¹ (Fatty-acid amide hydrolase 1 (Faah, Rattus norvegicus, UniProt P97612); enzyme activity, inhibitor).
For `Nc1ncnc2occ(-c3ccc(NC(=O)Nc4cc(C(F)(F)F)ccc4F)cc3)c12`, the remaining signal was 99% (WEE2; cell-free assay, inhibitor; 20 µM).
`COc1cc(NC(C)=O)c(Cl)cc1C(=O)Nc1nccs1` has an inhibition of 42.5% (Kappa-type opioid receptor (Oprk1, Rattus norvegicus, UniProt P34975); ligand displacement, radioligand; 10 µM).
`O=C(O)c1ccc2c(c1)nc(NCCc1ccccc1)c1ccncc12` gave a remaining activity of 5% (HIPK4; enzyme activity, inhibitor, radiometric; 1 µM).
The inhibition of `O=C(Nc1ccc([N+](=O)[O-])cc1Cl)c1cc2ccccc2cc1O` is reported as -2% (MAOA; enzyme activity, inhibitor; 1 µM, 20 min).
`O=C(O)c1ccc2c(c1)nc(Nc1ccc(Cl)cc1)c1ncncc12` gave a remaining activity of 62% (HIPK4; enzyme activity, inhibitor, radiometric; 1 µM).
With `O=C(Nc1ccc([N+](=O)[O-])cc1)c1cc(Cl)ccc1O` the inhibition was 45% (MAOA; enzyme activity, inhibitor; 1 µM, 20 min).
`N#Cc1cccc(Nc2nc3cc(C(=O)O)ccc3c3cncnc23)c1` has a remaining activity of 35% (HIPK4; enzyme activity, inhibitor, radiometric; 1 µM).
With `NNCCc1ccc(NC(=O)CCCc2ccccc2)cc1` the KI (inactivation) was 2600 nM (MAOA; enzyme activity, inhibitor).
With `COc1cc([N+](=O)[O-])ccc1NC(=O)c1cc(Cl)ccc1O` the inhibition was 9% (MAOA; enzyme activity, inhibitor; 1 µM, 20 min).
With `O=C(c1ccc(Cl)cc1)N(Cc1ccccc1)C1CCCCC1` the inhibition was 17% (ADRA1A; cell-free assay; 10 µM).
`CCCOc1ccc(OC)c(F)c1C(=O)c1ccc(C(=O)N[C@@H]2CNC[C@H]2NC(=O)c2ccc3[nH]ncc3c2)cc1` has a remaining activity of 78% (Ribosomal protein S6 kinase alpha-1 (Rps6ka1, Rattus norvegicus, UniProt Q63531); enzyme activity, inhibitor; 0.75 µM).
`O=C(O)c1ccc2c(c1)nc(Nc1ccccc1)c1ccncc12` gave a remaining activity of 20% (Homeodomain-interacting protein kinase 3 (HIPK3, Homo sapiens, UniProt Q9H422); enzyme activity, inhibitor, radiometric; 1 µM).
With `O=C(Nc1ccccc1)c1ccc(Cl)cc1` the inhibition was 18% (MAOA; enzyme activity, inhibitor; 1 µM, 20 min).
